This note sets out measurements from ChEMBL document CHEMBL1128684, “The serotonin 5-HT4 receptor. 2. Structure-activity studies of the indole carbazimidamide class of agonists” (J Med Chem, 1995).

The target in test [1] is 5-hydroxytryptamine receptor 4 (Cavia porcellus) (UniProt O70528). The experiment in a line: Relative efficacy compared to serotonin(1) in 5-hydroxytryptamine 4 assay. Type of test: functional. The method, boiled down: (§1)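 Longitudinal muscle strips of guinea pig ileum kept in tyrode solution with 0.1 μM methylsergide. Twitch contractions (2–3 s) evoked through platinum electrodes by square-wave pulses at 0.1 Hz and 2 ms duration. Once a stable submaximal response was reached, noncumulative concentration–response curves were built for the agonists.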

Test [2] shares this target. The experiment in a line: 5-hydroxytryptamine 4 receptor agonistic activity was measured by twitch response enhancing activity in electrically stimulated guinea pig ileum preparation. Type of test: functional, tissue-based. The method, boiled down:
as §1

In test [3] the target is T1, 5-hydroxytryptamine receptor 2A (Rattus norvegicus, UniProt P14842). The experiment in a line: (§2) Agonistic activity against 5-hydroxytryptamine 2A receptor in rat cortex using [3H]ketanserin. Type of test: functional, tissue-based.
The target of test [4] is Serotonin 3 (5-HT3) receptor. The experiment in a line: Antagonistic activity against 5-hydroxytryptamine 3 receptor in guinea pig ileum assay.
Test [5] addresses T1, 5-hydroxytryptamine receptor 2A. The experiment in a line: Agonistic activity against 5-hydroxytryptamine 2A receptor in rat cortex using [3H]-ketanserin. The class given is tissue-based. The method, boiled down:
(§3)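 Binding to rat cortex. Table footnote lists [3H]ketanserin as the radioligand.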

Test [6] shares this target. Described as §2. Type of test: tissue-based. The gist of the method: as §3

Broadly, the Ki is a measure of affinity in units of concentration, obtained from inhibition or displacement. A lower Ki goes with higher affinity. As usually defined, the pA2 is a measure of antagonist potency on a negative log scale.

T1 sequence (P14842 whole entry): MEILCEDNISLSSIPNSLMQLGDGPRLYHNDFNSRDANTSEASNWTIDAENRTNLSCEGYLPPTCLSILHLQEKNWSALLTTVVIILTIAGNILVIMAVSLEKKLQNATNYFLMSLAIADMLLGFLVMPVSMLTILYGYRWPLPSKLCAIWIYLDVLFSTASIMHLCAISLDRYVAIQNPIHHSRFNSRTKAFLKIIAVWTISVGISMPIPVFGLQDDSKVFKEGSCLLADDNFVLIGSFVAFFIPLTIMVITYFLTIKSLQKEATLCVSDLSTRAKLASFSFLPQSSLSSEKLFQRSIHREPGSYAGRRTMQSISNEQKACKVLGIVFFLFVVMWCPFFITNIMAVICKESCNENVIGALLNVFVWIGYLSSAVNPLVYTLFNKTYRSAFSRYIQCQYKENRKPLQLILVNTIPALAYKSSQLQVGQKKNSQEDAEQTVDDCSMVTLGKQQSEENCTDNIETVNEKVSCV
Chain of 5-hydroxytryptamine receptor 4 (Cavia porcellus) (O70528 whole entry): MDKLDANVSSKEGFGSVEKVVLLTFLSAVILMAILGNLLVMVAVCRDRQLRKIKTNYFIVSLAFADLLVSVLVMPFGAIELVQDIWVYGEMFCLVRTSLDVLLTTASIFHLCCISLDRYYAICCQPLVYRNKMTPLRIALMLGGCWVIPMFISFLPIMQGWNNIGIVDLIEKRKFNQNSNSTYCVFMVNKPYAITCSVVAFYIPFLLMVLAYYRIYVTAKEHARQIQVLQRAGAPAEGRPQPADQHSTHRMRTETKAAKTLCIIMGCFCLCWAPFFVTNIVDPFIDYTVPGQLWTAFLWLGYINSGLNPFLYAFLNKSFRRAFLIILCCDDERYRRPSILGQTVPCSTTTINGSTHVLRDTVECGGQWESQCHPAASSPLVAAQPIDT

`CCCCC/N=C(/N)N/N=C/c1c[nH]c2ccc(OC(=O)CCCCC)cc12`: the Relative efficacy in test [1] stood at 0. In addition, the pD2 in test [2] was less than 4.
`CCCCC/N=C(/N)N/N=C/c1c[nH]c2ccc(OCCN(C)C)cc12` came in with a Relative efficacy in test [1] of 0.3. In addition, the pD2 in test [2] worked out at 7.6.
For `CCCCC/N=C(/N)N/N=C/c1c[nH]c2ccc(OC(=O)N(C)C)cc12`, the Relative efficacy in test [1] is 0.7. For the same molecule, in test [2], the pD2 is less than 7.
In turn, `Oc1ccc2[nH]cc(/C=N/Nc3ccccn3)c2c1` showed a Relative efficacy in test [1] of 0.8. The pD2 in test [2] stood at 6.1.
Turning to `CCCCC/N=C(/N)N/N=C/c1c[nH]c2ccc(OCCOC)cc12`, in test [1], the Relative efficacy came out at 0.7. In addition, the pD2 in test [2] turned out to be 6.6.
The like results for `CCCCC/N=C(/N)N/N=C/c1[nH]nc2ccc(OC)cc12` were, in that order, 0 and less than 4.
On to `Cl.N=C(N)N/N=C/c1c[nH]c2ccc(O)cc12`, for which the Relative efficacy in test [1] was determined as 1.5. The molecule also showed a Ki in test [3] of 0.24 µM. For the same molecule, the pD2 in test [2] worked out at 8.8. The molecule further displayed a pA2 in test [4] of less than 5.
With `COc1cccc(CCNC(=N)N/N=C/c2c[nH]c3ccc(O)cc23)c1`, the Relative efficacy in test [1] is 0.5. Besides, the pD2 in test [2] was 8.9.
Taken in the same sequence, the figures for `CCCC(=O)/N=C(/N)N/N=C/c1c[nH]c2ccc(O)cc12` were 1 and 7.7.
The like results for `CCCCC/N=C(/N)N/N=C/c1csc2ccc(OC)cc12` were, in that order, 0.5 and 6.1.
For `Oc1ccc2[nH]cc(/C=N/NC3=NCCS3)c2c1`, the Relative efficacy in test [1] was determined as 0.5. Moreover, the pD2 in test [2] is 6.5.
The like results for `CCCCC/N=C(/N)N/N=C/c1c[nH]c2ccc(N)cc12` were, in that order, 1.6 and 7.6.
Take `CCCCC/N=C(/N)N/N=C/c1c[nH]c2ccc([Si](C)(C)C)cc12`: the pD2 in test [2] is less than 5.5.
`CCCCC/N=C(/N)N/N=C/c1c[nH]c2ccc(OCCC(C)C)cc12` yielded a Relative efficacy in test [1] of 0.8. For the same molecule, in test [2], the pD2 turned out to be 5.9.
The like results for `N/C(=N/N=C/c1c[nH]c2ccc(O)cc12)NCCNC(=O)c1ccccc1` were, in that order, 0.5 and 8.5.
In test [1], `CCCCCCCCNC(=N)N/N=C/c1c[nH]c2ccc(O)cc12` showed a Relative efficacy of 0. For the same molecule, the pD2 in test [2] is less than 4.
Molecule `CCCCC/N=C(/N)N/N=C/c1c[nH]c2ccc(OCc3ccccc3)cc12` yielded a Relative efficacy in test [1] of 1.8. Also, in test [2], the pD2 was less than 6.
`CCCCC/N=C(/N)N/N=C/c1c[nH]c2ccc(OC(C)C)cc12`: the affinity in test [5], expressed as Ki, was 2.51 µM. The same molecule gave a Relative efficacy in test [1] of 0.5. Also, the pD2 in test [2] came to 6.8. The molecule also displayed a pA2 in test [4] of less than 5.
In turn, `Oc1ccc2[nH]cc(/C=N/NC3=NCCC3)c2c1` registered a Relative efficacy in test [1] of 1. The pD2 in test [2] was 7.1.
Regarding `CCCCC/N=C(/N)N/N=C/c1csc2ccc(O)cc12`, in test [2], the pD2 was less than 7.
Turning to `CCCCC/N=C(/N)N/N=C/c1c[nH]c2ccc(OCC(=O)N(C)C)cc12`, in test [1], the Relative efficacy stood at 1.4. In addition, the pD2 in test [2] is 7.3.
`CCCCC/N=C(/N)N/N=C/c1c[nH]c2ccc(OCC=C(C)C)cc12` showed a Ki in test [6] of 6.31 µM. In addition, the Relative efficacy in test [1] amounted to 2.2. For the same molecule, the pD2 in test [2] turned out to be 8.15. In test [4], this molecule returned a pA2 of less than 5.
`N/C(=N/N=C/c1c[nH]c2ccc(O)cc12)NCCCc1ccccc1`: the Relative efficacy in test [1] was 0.4. Also, the pD2 in test [2] worked out at 8.5.
Molecule `Oc1ccc2[nH]cc(/C=N/Nc3ncc[nH]3)c2c1` gave a Ki in test [6] of 1.62 µM. For the same molecule, in test [1], the Relative efficacy turned out to be 1. Moreover, the pD2 in test [2] was found to be 8.2.
Molecule `CCCCC/N=C(/N)N/N=C/c1c[nH]c2ccc(OC)nc12` yielded a Relative efficacy in test [1] of 1. Also, the pD2 in test [2] is 7.1.
As for `CCCCC/N=C(/N)N/N=C/c1c[nH]c2ccccc12`, in test [1], the Relative efficacy amounted to 0.1. The pD2 in test [2] was less than 6.
The like results for `CCCCC/N=C(/N)N/N=C/c1[nH]nc2ccc(O)cc12` were, in that order, 0 and less than 4.
In test [6], `CCCCCCCN(C)C(=N)N/N=C/c1c[nH]c2ccc(O)cc12` gave a Ki of 2.34 µM. The same molecule had a Relative efficacy in test [1] of 1.6. The pD2 in test [2] was 8.
In test [1], `N/C(=N/N=C/c1c[nH]c2ccc(O)cc12)NCCc1ccc(Cl)cc1` came in with a Relative efficacy of 0.2. Moreover, the pD2 in test [2] came to 8.4.
In test [1], `CCCCC/N=C(/N)N/N=C/c1c[nH]c2ccc(OCOC)cc12` returned a Relative efficacy of 0.7. For the same molecule, the pD2 in test [2] turned out to be 7.5.
As to `CN(/N=C/c1c[nH]c2ccc(O)cc12)C(=N)N`, in test [1], the Relative efficacy was 0.5. The pD2 in test [2] was determined as 5.8.
With `N/C(=N/N=C/c1c[nH]c2ccc(O)cc12)NCCc1ccccc1`, the Relative efficacy in test [1] came out at 1. For the same molecule, the pD2 in test [2] turned out to be 9.1.
`CCCCC/N=C(/N)N/N=C/c1c[nH]c2ccc(O)nc12` gave a Ki in test [6] of 1.35 µM. In test [1], the Relative efficacy turned out to be 0.9. For the same molecule, in test [2], the pD2 stood at 7.8.
In test [1], `CCCCCNC(=N)N/N=C/c1c[nH]c2ccc(OC)cc12` showed a Relative efficacy of 0.2. Also, the pD2 in test [2] amounted to 6.9.
For `CN1CCN=C1N/N=C/c1c[nH]c2ccc(O)cc12`, the Relative efficacy in test [1] came to 0. Also, the pD2 in test [2] is less than 4.
The like results for `CCCCC/N=C(/N)N/N=C/c1c[nH]c2ccc(OCC)cc12` were, in that order, 0.1 and less than 7.
Consider `N/C(=N/N=C/c1c[nH]c2ccc(O)cc12)NCCCO`, for which, in test [1], the Relative efficacy worked out at 0.7. Also, the pD2 in test [2] was 7.7.
As to `Oc1ccc2[nH]cc(/C=N/NC3=NCCN3)c2c1`, in test [1], the Relative efficacy was 0.7. For the same molecule, the pD2 in test [2] was found to be 7.3.
On to `CCCCCNC(=N)N/N=C/c1c[nH]c2ccc(O)cc12`, for which the Ki in test [6] is 0.224 µM. Moreover, in test [1], the Relative efficacy is 0.9. Further, the pD2 in test [2] worked out at 9.3. The molecule also came in with a pA2 in test [4] of less than 5.
Take `Cl.N/C(=N/N=C/c1c[nH]c2ccc(O)cc12)NCCc1ccc(Cl)c(Cl)c1`: the Ki in test [5] is 0.191 µM. Also, in test [1], the Relative efficacy was determined as 0.1. The pD2 in test [2] was greater than 10. Besides, the pA2 in test [4] is listed as less than 5.
Turning to `N/C(=N/C(=O)NC1CCCCC1)N/N=C/c1c[nH]c2ccc(O)cc12`, in test [1], the Relative efficacy came out at 0.5. In test [2], the pD2 came out at 8.5.
The like results for `CCCCC/N=C(/N)N/N=C/c1c[nH]c2ccc(OCCO)cc12` were, in that order, 1 and 7.4.
In test [1], `CCCCC/N=C(/N)N/N=C/c1c[nH]c2ccc(NS(C)(=O)=O)cc12` showed a Relative efficacy of 0. Further, the pD2 in test [2] is less than 4.
The molecule `CCCCC/N=C(/N)N/N=C/c1c[nH]c2ccc(OC(=O)c3ccccc3)cc12` registered a Relative efficacy in test [1] of 0.5. The pD2 in test [2] amounted to 7.
The like results for `N/C(=N/N=C/c1c[nH]c2ccc(O)cc12)NCCc1ccccc1Cl` were, in that order, 0.5 and 8.5.
The molecule `CCCCCN(C)C(=N)N/N=C/c1c[nH]c2ccc(O)cc12` yielded a Relative efficacy in test [1] of 0.3. Further, the pD2 in test [2] worked out at 7.7.
